For experiment [1], the species on record is Homo sapiens. In words: Inhibition of human GST-SOD1 A4V mutant aggregation expressed in Escherichia coli Rosetta assessed as dimeric enzyme level at 75 uM by […].
Experiment [2] addresses Superoxide dismutase [Cu-Zn] (Homo sapiens) (UniProt P00441). The experiment is described as follows: Binding affinity to human GST-SOD1 expressed in Escherichia coli Rosetta at 100 uM in presence of human plasma by reverse phase HPLC analysis. The format is cell-free. Summed up: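 GST-SOD-1 fusion (final 75μM) added to 1 ml human blood plasma with compound at 100μM; shaken 60 rpm, 4°C, 24 h. Complex captured on glutathione-sepharose (4°C, 1 h), compound released with 5% TFA and quantified by C18 reverse-phase HPLC (40-100% acetonitrile/0.2% TFA gradient, 20 min). Buffer-only control taken as theoretical maximum for relative binding; GST tag alone as control.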

The species named for experiment [3] is Homo sapiens. In words: Inhibition of human GST-SOD1 A4V mutant aggregation expressed in Escherichia coli Rosetta assessed as dimeric enzyme level at 20 uM […]. An outline of the steps: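 Metal-free SOD-1 A4V apoprotein (25μM) preincubated with increasing compound concentrations, 37°C, 15 min, then 5mM EDTA added and aggregation run 4 hrs at 37°C. Dimer measured by size exclusion chromatography peak area; percentage inhibition calculated against untreated A4V.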

The species entered for experiment [4] is Homo sapiens. The experiment is described as follows: Inhibition of human GST-SOD1 A4V and N53A mutant aggregation expressed in Escherichia coli Rosetta assessed as dimeric enzyme level at 75 uM by […]. Summed up: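 Metal-free SOD-1 mutant prepared by dialysis against acetate pH 3.8/10mM EDTA, then pH 5.5/100mM NaCl; chelex-treated buffers, plastic tubes. Dimer purified on Superdex 75. Apoprotein 25μM preincubated with compound 75μM, 37°C, 15 min; aggregation started with 5mM EDTA at 37°C. Aliquots analysed by Superdex 200 gel filtration in TBS pH 7.4 (220/276 nm); dimer estimated from peak area.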

Structures are written as SMILES. Activity calls are given as the source filed them. The calls are words filed in the database; no cut-off is given here.

Superoxide dismutase [Cu-Zn] (Homo sapiens), sequence (P00441 whole entry, the tested form may be a part): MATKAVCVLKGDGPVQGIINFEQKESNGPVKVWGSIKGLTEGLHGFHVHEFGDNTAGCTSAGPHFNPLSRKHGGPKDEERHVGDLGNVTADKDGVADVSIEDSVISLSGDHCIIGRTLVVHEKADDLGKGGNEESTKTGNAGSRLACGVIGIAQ

For the compound `O=c1[nH]nc(SCc2c(F)cccc2Cl)c(=O)[nH]1`, in the experiment listed under Homo sapiens [1], the outcome was Active. For the same compound, the result in experiment [2] was inactive.
With `O=c1cc(Nc2ccc(Cl)cc2F)[nH]c(=O)[nH]1`, the outcome in experiment [2] was inactive.
As for `O=c1[nH]nc(SCc2ccccc2Cl)c(=O)[nH]1`, the outcome in the experiment listed under Homo sapiens [1] was Active. Also, the outcome in experiment [2] was inactive.
With `O=c1[nH]cc(CSc2n[nH]c(=O)[nH]c2=O)c(=O)[nH]1`, in the experiment filed under Homo sapiens [3], the outcome was Active. Besides, in the experiment filed under Homo sapiens [4], the result was inactive.
On to `O=c1cc(Nc2ccc3ccccc3c2)[nH]c(=O)[nH]1`, for which, in the experiment filed under Homo sapiens [1], the outcome was Active. In experiment [2], the outcome was inactive.
As to `O=c1[nH]nc(SCc2ccccc2)c(=O)[nH]1`, the result in the experiment listed under Homo sapiens [1] and in the experiment filed under Homo sapiens [3] was Active. The result (in experiment [2]; in the experiment filed under Homo sapiens [4]) was inactive.
